Data on ten molecules can be found in ChEMBL document CHEMBL3351353, “Molecular dynamics study-guided identification of cyclic amine structures as novel hydrophobic tail components of hPPARγ agonists” (Bioorg Med Chem Lett, 2014).

The nature of the series: Thermodynamic solubility of the compound in phosphate buffer at pH 7.2 to 7.4 at 1 mg after 48 hrs by shake flask method. Conditions: read-out: Therm_solubility. Format: physicochemical. Summed up:
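Shake-flask method: 1 mg of solid ground in an agate mortar, taken up in 1.0 mL of a 1:1 mixture of phosphate buffer (pH 7.2–7.4) and EtOH, shaken 48 h at 25 °C. An aliquot was filtered (0.45 µm), the filtrate diluted in CH₃CN and analysed by HPLC-UV at 254 nm. Concentration was calculated from a prior calibration curve and corrected for dilution.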

Converted amounts (≈) assume the structure as drawn.

Turning to `CCCOc1ccc(C[C@@H](Cc2ccccc2)C(=O)O)cc1CNC(=O)c1ccc(N2CC3CCC(C3)C2)cc1`, the solubility thermodynamic at 48 h turned out to be 10 µg/mL (≈ 18.5 µM).

Consider `CCCOc1ccc(C[C@@H](Cc2ccccc2)C(=O)O)cc1CNC(=O)c1ccc(C23CC4CC(CC(C4)C2)C3)cc1`, for which the solubility thermodynamic at 48 h was less than 1 µg/mL.

For `CCCOc1ccc(C[C@@H](Cc2ccccc2)C(=O)O)cc1CNC(=O)c1ccc(N2C3CC4CC(C3)CC2C4)cc1`, the solubility thermodynamic at 48 h is less than 10 µg/mL.

Consider `CCCOc1ccc(C[C@@H](Cc2ccccc2)C(=O)O)cc1CNC(=O)c1ccc(N2CCCC(C)(C)C2)cc1`, for which the solubility thermodynamic at 48 h was less than 10 µg/mL.

`CCCOc1ccc(C[C@@H](Cc2ccccc2)C(=O)O)cc1CNC(=O)c1ccc(N2CCCCCCC2)cc1`: the solubility thermodynamic at 48 h is less than 10 µg/mL.

Take `CCCOc1ccc(C[C@@H](Cc2ccccc2)C(=O)O)cc1CNC(=O)c1ccc(N2CCCCC2)cc1`: the solubility thermodynamic at 48 h amounted to 10 µg/mL (≈ 19.4 µM).

Turning to `CCCOc1ccc(C[C@@H](Cc2ccccc2)C(=O)O)cc1CNC(=O)c1ccc(N2CCC(C)(C)CC2)cc1`, the solubility thermodynamic at 48 h is less than 10 µg/mL.

On to `CCCOc1ccc(C[C@@H](Cc2ccccc2)C(=O)O)cc1CNC(=O)c1ccc(N2CC(C)(C)CC(C)(C)C2)cc1`, for which the solubility thermodynamic at 48 h was less than 10 µg/mL.

Take `CCCOc1ccc(C[C@@H](Cc2ccccc2)C(=O)O)cc1CNC(=O)c1ccc(N2C3CCCC2CC3)cc1`: the solubility thermodynamic at 48 h turned out to be 10 µg/mL (≈ 18.5 µM).

For the molecule `CCCOc1ccc(C[C@@H](Cc2ccccc2)C(=O)O)cc1CNC(=O)c1ccc(N2C3CCCC2CCC3)cc1`, the solubility thermodynamic at 48 h was less than 10 µg/mL.
